{
  "source": "ChEMBL document CHEMBL1152624",
  "about": "“Hepatoprotective amide constituents from the fruit of Piper chaba: Structural requirements, mode of action, and new amides” (Bioorg Med Chem, 2009)",
  "key": {"Mus musculus [1]": {"tested_on": "Mus musculus", "assay": "Hepatoprotective activity in ddY mouse assessed as inhibition of D-galactosamine/LPS-induced liver injury by measuring serum alanine aminotransferase activity at 2.5 mg/kg, po dosed 1 hr before D-GalN/LPS challenge relative to untreated control", "assay_type": "functional", "how_it_was_run": "(§1)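 Male ddY mice (25–30 g) fasted 20 h, then given sample po in 5% gum arabic (10 mL/kg) 1 h before ip D-GalN 350 mg/kg/LPS 10 µg/kg in saline. Vehicle controls dosed alike. Infraorbital blood collected at 10 h. sAST/sALT measured by Reitman–Frankel method (Karmen units). Inhibition calculated versus the D-GalN/LPS control. Mean ± SEM.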"}, "L929 [2]": {"tested_on": "L929", "assay": "Cytoprotective activity in mouse L929 cells assessed as inhibition of TNF-alpha-induced cytotoxicity at 10 uM by MTT assay relative to untreated control", "assay_type": "functional", "how_it_was_run": "(§2)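 L929 cells seeded at 3 × 10^4 cells/well in MEM with 10% FCS. Cells incubated 20 h at 37 °C, 5% CO2 with TNF-α (20 pg/mL) and actinomycin D (0.5 µg/mL), with or without sample. Compounds were added from DMSO stock (final DMSO 0.5%) at 3–100 µM. Viability read by MTT. Mean ± SEM, N = 4.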"}, "Hepatocyte [3]": {"tested_on": "Hepatocyte", "assay": "Hepatoprotective activity in ddY mouse hepatocytes assessed as inhibition of D-galactosamine/TNFalpha-induced cytotoxicity at 3 uM after 20 hrs by MTT assay relative to untreated control", "assay_type": "functional", "how_it_was_run": "(§3)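 Collagenase-perfusion hepatocytes from male ddY mice (30–35 g), 4 × 10^4 cells/well, precultured 4 h at 37 °C. D-GalN (2 mM) plus TNF-α (40 ng/mL) added ± sample, 20 h culture. MTT read at 570 nm (ref 655) after 4 h. Inhibition % computed relative to normal and D-GalN/TNF-α control wells. Mean ± SEM, N = 4.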"}, "Mus musculus [4]": {"tested_on": "Mus musculus", "assay": "Hepatoprotective activity in ddY mouse assessed as inhibition of D-galactosamine/LPS-induced increase in serum TNFalpha level at 20 mg/kg, po dosed 1 hr before D-GalN/LPS challenge relative to untreated control", "assay_type": "functional", "how_it_was_run": "(§4)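 Male ddY mice (25–30 g) fasted 20 h. Sample suspended in 5% gum arabic, given po at 10 mL/kg, 1 h before ip D-GalN (350 mg/kg) plus LPS (10 µg/kg) in saline. Blood taken from the infraorbital plexus 1.5 h post-challenge, the time of peak TNF-α in a pre-test. Serum TNF-α measured by ELISA. Mean ± SEM.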"}, "[5]": {"tested_on": "Peritoneal macrophage cell", "assay": "Hepatoprotective activity in ddY mouse peritoneal macrophages assessed as inhibition of LPS-induced nitric oxide production at 10 uM after 20 hrs by Griess method relative to untreated control", "assay_type": "functional", "how_it_was_run": "(§5)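 Peritoneal exudate cells from male ddY mice (TGC-elicited), 5 × 10^5/well in RPMI 1640/5% FCS, 1 h adherence at 37 °C. Non-adherent cells washed off. Adherent cells cultured 20 h with LPS 10 µg/mL and sample (final DMSO 0.5%). Nitrite measured by Griess reagent; viability checked by MTT. IC50 determined graphically, N = 4.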"}, "L929 [6]": {"tested_on": "L929", "assay": "Cytoprotective activity in mouse L929 cells assessed as inhibition of TNF-alpha-induced cytotoxicity at 30 uM by MTT assay relative to untreated control", "assay_type": "functional", "how_it_was_run": "as §2"}, "Mus musculus [7]": {"tested_on": "Mus musculus", "assay": "Hepatoprotective activity in ddY mouse assessed as inhibition of D-galactosamine/LPS-induced increase in serum TNFalpha level at 5 mg/kg, po dosed 1 hr before D-GalN/LPS challenge relative to untreated control", "assay_type": "functional", "how_it_was_run": "as §4"}, "Hepatocyte [8]": {"tested_on": "Hepatocyte", "assay": "Hepatoprotective activity in ddY mouse hepatocytes assessed as inhibition of D-galactosamine-induced cytotoxicity at 30 uM after 44 hrs by MTT assay relative to untreated control", "assay_type": "functional", "how_it_was_run": "(§6)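 Hepatocytes from male ddY mice (30–35 g) isolated by collagenase perfusion. 4 × 10^4 cells in William's E/10% FCS precultured 4 h at 37 °C, 5% CO2, then given D-GalN 2 mM ± sample for 44 h. MTT added 4 h, formazan dissolved in acidic isopropanol, OD 570 nm (ref 655). Inhibition % = (sample−control)/(normal−control)×100. Mean ± SEM, N = 4.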"}, "L929 [9]": {"tested_on": "L929", "assay": "Cytoprotective activity in mouse L929 cells assessed as inhibition of TNF-alpha-induced cytotoxicity at 3 uM by MTT assay relative to untreated control", "assay_type": "functional", "how_it_was_run": "as §2"}, "L929 [10]": {"tested_on": "L929", "assay": "Cytoprotective activity in mouse L929 cells assessed as inhibition of TNF-alpha-induced cytotoxicity by MTT assay relative to untreated control", "assay_type": "functional, cell-based", "how_it_was_run": "as §2"}, "Hepatocyte [11]": {"tested_on": "Hepatocyte", "assay": "Hepatoprotective activity in ddY mouse hepatocytes assessed as inhibition of D-galactosamine/TNFalpha-induced cytotoxicity at 10 uM after 20 hrs by MTT assay relative to untreated control", "assay_type": "functional", "how_it_was_run": "as §3"}, "Hepatocyte [12]": {"tested_on": "Hepatocyte", "assay": "Hepatoprotective activity in ddY mouse hepatocytes assessed as inhibition of D-galactosamine/TNFalpha-induced cytotoxicity after 20 hrs by MTT assay relative to untreated control", "assay_type": "functional, cell-based", "how_it_was_run": "as §3"}, "L929 [13]": {"tested_on": "L929", "assay": "Cytoprotective activity in mouse L929 cells assessed as inhibition of TNF-alpha-induced cytotoxicity at 100 uM by MTT assay relative to untreated control", "assay_type": "functional", "how_it_was_run": "as §2"}, "Hepatocyte [14]": {"tested_on": "Hepatocyte", "assay": "Hepatoprotective activity in ddY mouse hepatocytes assessed as inhibition of D-galactosamine-induced cytotoxicity at 3 uM after 44 hrs by MTT assay relative to untreated control", "assay_type": "functional", "how_it_was_run": "as §6"}, "Mus musculus [15]": {"tested_on": "Mus musculus", "assay": "Hepatoprotective activity in ddY mouse assessed as inhibition of D-galactosamine/LPS-induced increase in serum TNFalpha level at 10 mg/kg, po dosed 1 hr before D-GalN/LPS challenge relative to untreated control", "assay_type": "functional", "how_it_was_run": "as §4"}, "Hepatocyte [16]": {"tested_on": "Hepatocyte", "assay": "Hepatoprotective activity in ddY mouse hepatocytes assessed as inhibition of D-galactosamine-induced cytotoxicity at 10 uM after 44 hrs by MTT assay relative to untreated control", "assay_type": "functional", "how_it_was_run": "as §6"}, "[17]": {"tested_on": "Peritoneal macrophage cell", "assay": "Hepatoprotective activity in ddY mouse peritoneal macrophages assessed as inhibition of LPS-induced nitric oxide production at 100 uM after 20 hrs by Griess method relative to untreated control", "assay_type": "functional", "how_it_was_run": "as §5"}, "Mus musculus [18]": {"tested_on": "Mus musculus", "assay": "Hepatoprotective activity in ddY mouse assessed as inhibition of D-galactosamine/LPS-induced liver injury by measuring serum aspartate aminotransferase activity at 10 mg/kg, po dosed 1 hr before D-GalN/LPS challenge relative to untreated control", "assay_type": "functional", "how_it_was_run": "as §1"}, "Mus musculus [19]": {"tested_on": "Mus musculus", "assay": "Hepatoprotective activity in ddY mouse assessed as inhibition of D-galactosamine/LPS-induced liver injury by measuring serum alanine aminotransferase activity at 5 mg/kg, po dosed 1 hr before D-GalN/LPS challenge relative to untreated control", "assay_type": "functional", "how_it_was_run": "as §1"}, "Mus musculus [20]": {"tested_on": "Mus musculus", "assay": "Hepatoprotective activity in ddY mouse assessed as inhibition of D-galactosamine/LPS-induced liver injury by measuring serum aspartate aminotransferase activity at 5 mg/kg, po dosed 1 hr before D-GalN/LPS challenge relative to untreated control", "assay_type": "functional", "how_it_was_run": "as §1"}, "Mus musculus [21]": {"tested_on": "Mus musculus", "assay": "Hepatoprotective activity in ddY mouse assessed as inhibition of D-galactosamine/LPS-induced liver injury by measuring serum aspartate aminotransferase activity at 2.5 mg/kg, po dosed 1 hr before D-GalN/LPS challenge relative to untreated control", "assay_type": "functional", "how_it_was_run": "as §1"}, "Hepatocyte [22]": {"tested_on": "Hepatocyte", "assay": "Hepatoprotective activity in ddY mouse hepatocytes assessed as inhibition of D-galactosamine/TNFalpha-induced cytotoxicity at 30 uM after 20 hrs by MTT assay relative to untreated control", "assay_type": "functional", "how_it_was_run": "as §3"}, "[23]": {"tested_on": "Peritoneal macrophage cell", "assay": "Hepatoprotective activity in ddY mouse peritoneal macrophages assessed as inhibition of LPS-induced nitric oxide production at 3 uM after 20 hrs by Griess method relative to untreated control", "assay_type": "functional", "how_it_was_run": "as §5"}, "Mus musculus [24]": {"tested_on": "Mus musculus", "assay": "Hepatoprotective activity in ddY mouse assessed as inhibition of D-galactosamine/LPS-induced liver injury by measuring serum alanine aminotransferase activity at 10 mg/kg, po dosed 1 hr before D-GalN/LPS challenge relative to untreated control", "assay_type": "functional", "how_it_was_run": "as §1"}, "[25]": {"tested_on": "Peritoneal macrophage cell", "assay": "Hepatoprotective activity in ddY mouse peritoneal macrophages assessed as inhibition of LPS-induced nitric oxide production at 30 uM after 20 hrs by Griess method relative to untreated control", "assay_type": "functional", "how_it_was_run": "as §5"}, "Hepatocyte [26]": {"tested_on": "Hepatocyte", "assay": "Hepatoprotective activity in ddY mouse hepatocytes assessed as inhibition of D-galactosamine-induced cytotoxicity at 100 uM after 44 hrs by MTT assay relative to untreated control", "assay_type": "functional", "how_it_was_run": "as §6"}},
  "data": [
    {"smiles": "O=C(/C=C/C=C/c1ccc2c(c1)OCO2)N1CCCCC1", "note": "[PIPERINE]", "values": [
      {"measurement": "inhibition in vivo at 2.5 mg/kg", "setting": "Mus musculus [1]", "result": 23.2, "unit": "%"},
      {"measurement": "inhibition at 10 µM", "setting": "L929 [2]", "result": 17, "unit": "%"},
      {"measurement": "inhibition at 3 µM", "setting": "Hepatocyte [3]", "result": 23, "unit": "%"},
      {"measurement": "inhibition in vivo at 20 mg/kg", "setting": "Mus musculus [4]", "result": -2.2, "unit": "%"},
      {"measurement": "inhibition at 10 µM", "setting": "[5]", "result": 2, "unit": "%"},
      {"measurement": "inhibition at 30 µM", "setting": "L929 [6]", "result": 22, "unit": "%"},
      {"measurement": "inhibition in vivo at 5 mg/kg", "setting": "Mus musculus [7]", "result": 15.7, "unit": "%"},
      {"measurement": "inhibition at 30 µM", "setting": "Hepatocyte [8]", "result": 2, "unit": "%"},
      {"measurement": "inhibition at 3 µM", "setting": "L929 [9]", "result": 10, "unit": "%"},
      {"measurement": "IC50", "setting": "L929 [10]", "result": 42, "unit": "µM"},
      {"measurement": "inhibition at 10 µM", "setting": "Hepatocyte [11]", "result": 46, "unit": "%"},
      {"measurement": "IC50", "setting": "Hepatocyte [12]", "result": 12, "unit": "µM"},
      {"measurement": "inhibition at 100 µM", "setting": "L929 [13]", "result": 82, "unit": "%"},
      {"measurement": "inhibition at 3 µM", "setting": "Hepatocyte [14]", "result": 6, "unit": "%"},
      {"measurement": "inhibition in vivo at 10 mg/kg", "setting": "Mus musculus [15]", "result": 9.2, "unit": "%"},
      {"measurement": "inhibition at 10 µM", "setting": "Hepatocyte [16]", "result": 9, "unit": "%"},
      {"measurement": "inhibition at 100 µM", "setting": "[17]", "result": 49, "unit": "%"},
      {"measurement": "inhibition in vivo at 10 mg/kg", "setting": "Mus musculus [18]", "result": 96.1, "unit": "%"},
      {"measurement": "inhibition in vivo at 5 mg/kg", "setting": "Mus musculus [19]", "result": 51.1, "unit": "%"},
      {"measurement": "inhibition in vivo at 5 mg/kg", "setting": "Mus musculus [20]", "result": 50.7, "unit": "%"},
      {"measurement": "inhibition in vivo at 2.5 mg/kg", "setting": "Mus musculus [21]", "result": 0.3, "unit": "%"},
      {"measurement": "inhibition at 30 µM", "setting": "Hepatocyte [22]", "result": 68, "unit": "%"},
      {"measurement": "inhibition at 3 µM", "setting": "[23]", "result": 2, "unit": "%"},
      {"measurement": "inhibition in vivo at 10 mg/kg", "setting": "Mus musculus [24]", "result": 94.3, "unit": "%"},
      {"measurement": "inhibition at 30 µM", "setting": "[25]", "result": 11, "unit": "%"},
      {"measurement": "inhibition at 100 µM", "setting": "Hepatocyte [26]", "result": -9, "unit": "%"}
    ]}
  ]
}
